Experimental data published in publication PMC11364137 (Materials Today Bio, 2024).

Columns and labels:
[1] = system: S. aureus bacterial strain ATCC25923; assay: In vivo hernia mesh infection model; parameters: species or system New Zealand white rabbits; details: rabbit, 14 days after surgery
In short: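 Rabbit mesh-implant infection model; anaesthesia im 15 min pre-surgery with ketamine (70 mg kg), diazepam and chlorpromazine (1.5 mg kg⁻¹ each). S. aureus ATCC25923 was grown on LB agar 24 h, 37 °C, then overnight in LB and diluted in 0.9 % saline to a target 10^6 CFU.mL⁻¹. At 14 days animals were xylazine-sedated (im), CO₂-euthanised; implant fragments examined by light microscopy and SEM.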

S. aureus = assay: Resistance acquisition assay; format: cell-based, Staphylococcus aureus; details: second assay, concentration kept constant (half of the initial MIC), 30 days

For `[H]/N=C(\N/C(=N/[H])NCCCCCCNC(=N)NC(=N)Nc1ccc(Cl)cc1)Nc1ccc(Cl)cc1` [CHX, Chlorhexidine], the “inflammatory reaction (histology)” value [1] was “moderate inflammatory reaction”, the “macroscopic observations at necropsy compared with uncoated mesh” value [1] was “less purulent material, weak hypervascularization, and better tissue integration” and the “skin fistula, necrosis, or edema at necropsy” value ([1]; n = 7 per group) was “no animal developed skin fistula, necrosis, or edema”. For the same compound, the “bacteria presence in tissue (histology, S. aureus immunolabeling)” value ([1]; qualitative) was “not recorded or noticeably reduced”.
`CN(C)[C@@H]1C(O)=C(C(N)=O)C(=O)[C@@]2(O)C(O)=C3C(=O)c4c(O)cccc4[C@@](C)(O)[C@H]3C[C@@H]12` [tetracycline] was tested, and the “increase of relative MIC” value (S. aureus) was “around 3 times”.
For Poly(L-arginine) [PAR30], the “increase of relative MIC” value (S. aureus) was “strongly stable”.
